Consider 7 compounds from ChEMBL document CHEMBL1124363, “Photoaffinity, biotinyl, and iodo analogues as probes for vasotocin receptors” (1989).

Where a SMILES comes first, the peptide text is derived from it. Bridges are numbered along the chain shown (N, C = ends). [ ]: non-standard residue; d: D form. The star is where a group is joined. Biotin = O=C1N[C@H]2[C@H](CS[C@H]2CCCCC(=O)*)N1; Phe(4-NH2) = Nc1ccc(C[C@H](N)C(=O)O)cc1; Mpa = O=C(O)CCS

Assay [1] in a line: Effective concentration of compound for half-maximal response in hydroosmotic toad bladder assay. The note with it: Amphibia; read-out: ED50 (the source's name). Type of assay: functional. Summed up:
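Toad hemibladders filled with Ringer's fluid diluted to half-strength with distilled water. Net osmotic water flux across the bladder wall measured gravimetrically by the Bentley method. ED-50 taken as the concentration giving a half-maximal water flow response.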

Assay [2] is filed under the species Rattus norvegicus. Description: Antidiuretic activity of compound was assayed on water-loaded rats. Type of assay: functional, Urine.
Assay [3] concerns Rattus norvegicus. In words: Pressor activity of compound was assayed on urethane-anesthetized, phenoxybenzamine-treated rats. Type of assay: functional. Details: unit not given here.

With `CC[C@H](C)[C@@H]1NC(=O)[C@H](Cc2ccccc2)NC(=O)[C@@H](N)CSSC[C@@H](C(=O)N2CCC[C@H]2C(=O)N[C@@H](CCCN=C(N)N)C(=O)N[C@@H](Cc2ccc(O)cc2)C(N)=O)NC(=O)[C@H](CC(N)=O)NC(=O)[C@H](CCC(N)=O)NC1=O` (HELM PEPTIDE1{C.F.I.Q.N.C.P.R.Y.[am]}$PEPTIDE1,PEPTIDE1,1:R3-6:R3$$$V2.0), the EC50 in assay [1] is 2.1 nM. In the assay filed under Rattus norvegicus [2], this compound had an Antidiuretic activity of 2.8 U/mg. In the assay with Rattus norvegicus [3], the Pressor activity was determined as 0.

Consider `CC[C@H](C)[C@@H]1NC(=O)[C@H](Cc2ccccc2)NC(=O)[C@@H](N)CSSC[C@@H](C(=O)N2CCC[C@H]2C(=O)N[C@@H](CCCN=C(N)N)C(=O)N[C@@H](Cc2ccc(O)c(I)c2)C(N)=O)NC(=O)[C@H](CC(N)=O)NC(=O)[C@H](CCC(N)=O)NC1=O` (HELM PEPTIDE1{C.F.I.Q.N.C.P.R.[O=C([C@H](Cc1ccc(O)c(I)c1)N[*:1])[*:2]].[am]}$PEPTIDE1,PEPTIDE1,1:R3-6:R3$$$V2.0), for which the EC50 in assay [1] was found to be 2.5 nM. In the assay filed under Rattus norvegicus [2], the Antidiuretic activity stood at 0.41 U/mg.

As for `CC[C@H](C)[C@@H]1NC(=O)[C@H](Cc2ccc(O)cc2)NC(=O)[C@@H](N)CSSC[C@@H](C(=O)N2CCC[C@H]2C(=O)N[C@@H](CCCN=C(N)N)C(=O)N[C@@H](Cc2ccc(O)cc2)C(N)=O)NC(=O)[C@H](CC(N)=O)NC(=O)[C@H](CCC(N)=O)NC1=O` (HELM PEPTIDE1{C.Y.I.Q.N.C.P.R.Y.[am]}$PEPTIDE1,PEPTIDE1,1:R3-6:R3$$$V2.0), the EC50 in assay [1] was found to be 0.49 nM. This compound also showed an Antidiuretic activity in the assay listed under Rattus norvegicus [2] of 25 U/mg. This compound also came in with a Pressor activity in the assay with Rattus norvegicus [3] of 0.

As to `CC[C@H](C)[C@@H]1NC(=O)[C@H](Cc2ccc(O)cc2)NC(=O)CCSSC[C@@H](C(=O)N2CCC[C@H]2C(=O)N[C@@H](CCCN=C(N)N)C(=O)N[C@@H](Cc2ccc(N)cc2)C(N)=O)NC(=O)[C@H](CC(N)=O)NC(=O)[C@H](CCC(N)=O)NC1=O` (HELM PEPTIDE1{[O=C(CCS[*:3])[*:2]].Y.I.Q.N.C.P.R.[Nc1ccc(C[C@H](N[*:1])C(=O)[*:2])cc1].[am]}$PEPTIDE1,PEPTIDE1,1:R3-6:R3$$$V2.0), the EC50 in assay [1] turned out to be 0.13 nM. In the assay listed under Rattus norvegicus [2], this compound gave an Antidiuretic activity of 66 U/mg. In the assay on Rattus norvegicus [3], this compound gave a Pressor activity of 0.

Take `CC[C@H](C)[C@@H]1NC(=O)[C@H](Cc2ccc(O)cc2)NC(=O)CCSSC[C@@H](C(=O)N2CCC[C@H]2C(=O)N[C@@H](CCCN=C(N)N)C(=O)N[C@@H](Cc2ccc(N=[N+]=[N-])cc2)C(N)=O)NC(=O)[C@H](CC(N)=O)NC(=O)[C@H](CCC(N)=O)NC1=O` (HELM PEPTIDE1{[O=C(CCS[*:3])[*:2]].Y.I.Q.N.C.P.R.[[N-]=[N+]=Nc1ccc(C[C@H](N[*:1])C(=O)[*:2])cc1].[am]}$PEPTIDE1,PEPTIDE1,1:R3-6:R3$$$V2.0): the EC50 in assay [1] amounted to 0.09 nM. The compound also showed an Antidiuretic activity in the assay filed under Rattus norvegicus [2] of 40 U/mg.

For `CC[C@H](C)[C@@H]1NC(=O)[C@H](Cc2ccc(O)cc2)NC(=O)CCSSC[C@@H](C(=O)N2CCC[C@H]2C(=O)N[C@@H](CCCN=C(N)N)C(=O)N[C@@H](Cc2ccc(NC(=O)CCCC[C@@H]3SC[C@@H]4NC(=O)N[C@@H]43)cc2)C(N)=O)NC(=O)[C@H](CC(N)=O)NC(=O)[C@H](CCC(N)=O)NC1=O` ([Mpa]YIQNCPR[Phe(4-NH2)](Biotin)-NH2; disulfide 1-6), the EC50 in assay [1] turned out to be 12 nM. This compound displayed an Antidiuretic activity in the assay listed under Rattus norvegicus [2] of 23 U/mg.

In the case of `CC[C@H](C)[C@@H]1NC(=O)[C@H](Cc2ccc(O)cc2)NC(=O)[C@@H](N)CSSC[C@@H](C(=O)N2CCC[C@H]2C(=O)N[C@@H](CCCN=C(N)N)C(=O)NCC(N)=O)NC(=O)[C@H](CC(N)=O)NC(=O)[C@H](CCC(N)=O)NC1=O` [VASOTOCIN] (HELM PEPTIDE1{C.Y.I.Q.N.C.P.R.G.[am]}$PEPTIDE1,PEPTIDE1,1:R3-6:R3$$$V2.0), the EC50 in assay [1] was 0.022 nM. Also, the Antidiuretic activity in the assay listed under Rattus norvegicus [2] turned out to be 231 U/mg. This compound also gave a Pressor activity with Rattus norvegicus [3] of 160.
